Assay results from ChEMBL document CHEMBL1129262, “Peptidyl anthraquinones as potential antineoplastic drugs: synthesis, DNA binding, redox cycling, and biological activity” (J Med Chem, 1996).

How the values were obtained:
[1] = Exclusion parameter (base pairs); format: ADME
Procedure, shortened: (§1)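 DNA titrations were run at constant anthraquinone concentration while the DNA/drug ratio was varied, at 25 °C in 10 mM Tris pH 7.0 with 1 mM EDTA and NaCl added to set ionic strength. Binding was followed by fluorescence quenching, or by absorbance at 500–750 nm for non-fluorescent drugs. McGhee–von Hippel analysis gave the intrinsic constant K and the exclusion parameter n.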

Nucleic Acid = assay: Intrinsic Binding constant of compound to DNA at pH 7 and 25 Centigrade; format: functional; settings: Bos taurus; procedure, shortened: as §1
HL-60 = assay: Effective concentration against cell growth of HL60 cell line by 50%; format: functional; settings: Homo sapiens, HL-60, read-out: ED50
Procedure, shortened: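 HL60 cells grown in RPMI-1640 with 10% fetal calf serum. Exponentially growing cells were exposed to drug for 1 h at 37 °C. Survival was read either by MTT, after washing and 96 h culture in drug-free medium, or by cell counting after 72 h culture. Value is the drug concentration inhibiting cell growth by 50%.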

HeLa = assay: Effective concentration against cell growth of HeLa cell line by 50%; format: functional; settings: Homo sapiens, read-out: ED50
Procedure, shortened: (§2)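 HeLa and L1210 cells grown in Dulbecco's modified Eagle's medium with 5% fetal calf serum, antibiotics and L-glutamine. Exponentially growing cells were exposed to drug for 1 h at 37 °C. Growth was scored by MTT, after washing and 96 h drug-free culture, or by cell counting after 72 h. Value is the concentration giving 50% growth inhibition.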

L1210 = assay: Effective concentration against cell growth of L1210 cell line by 50%; format: functional; settings: Mus musculus, L1210, read-out: ED50; procedure, shortened: as §2
[2] = Exclusion parameter (base pairs; format: ADME
Procedure, shortened: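 Fluorometric titration at 25 °C in 10 mM Tris pH 7.0, 1 mM EDTA, NaCl set to the chosen ionic strength. DNA/drug ratio varied at constant drug concentration by mixing drug-alone and drug-plus-DNA solutions. Nonfluorescent drugs followed spectrophotometrically at 500–750 nm. Data fitted by McGhee–von Hippel to give K and the exclusion parameter n.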

Structure (SMILES)	Exclusion parameter [1]	K x10e-5 (Nucleic Acid) [M⁻¹]	EC50 (HL-60) [nM]	EC50 (HeLa) [nM]	EC50 (L1210) [nM]	Exclusion parameter [2]
NCCCC[C@H](N)C(=O)NCC(=O)Nc1ccc(NC(=O)CNC(=O)[C@@H](N)CCCCN)c2c1C(=O)c1ccccc1C2=O	2.3	17.5	> 100000	> 100000	–	–
O=C1c2ccccc2C(=O)c2c(NCCNCCO)ccc(NCCNCCO)c21 [AMETANTRONE]	–	3.4	880	3100	100	2.7
NCC(=O)NCC(=O)Nc1ccc(N)c2c1C(=O)c1ccccc1C2=O	2.2	1.7	2000	2700	240	–
N[C@@H](Cc1c[nH]c2ccccc12)C(=O)NCC(=O)Nc1ccc(NC(=O)CNC(=O)[C@@H](N)Cc2c[nH]c3ccccc23)c2c1C(=O)c1ccccc1C2=O	–	–	30000	–	–	–
NCC(=O)Nc1ccc(NC(=O)CN)c2c1C(=O)c1ccccc1C2=O	2.3	2.2	1900	1600	900	–

Second part, led by results:

Exclusion parameter [1]	K x10e-5 (Nucleic Acid) [M⁻¹]	EC50 (HL-60) [nM]	EC50 (HeLa) [nM]	EC50 (L1210) [nM]	Structure (SMILES)	Exclusion parameter [2]
2.5	2.4	2300	2400	800	NCC(=O)NCC(=O)Nc1ccc(NC(=O)CNC(=O)CN)c2c1C(=O)c1ccccc1C2=O	–
2.4	33	> 100000	> 100000	–	NCCCCC(N)C(=O)NCC(=O)Nc1ccc(NC(=O)CNC(=O)C(N)CCCCN)c2c1C(=O)c1ccccc1C2=O (configuration not stated)	–
2.1	3.6	2000	2700	310	NCC(=O)Nc1ccc(N)c2c1C(=O)c1ccccc1C2=O	–
2.4	2.4	–	–	–	NCC(=O)NCC(=O)NCC(=O)Nc1ccc(NC(=O)CNC(=O)CNC(=O)CN)c2c1C(=O)c1ccccc1C2=O	–
–	–	28000	–	–	NC(Cc1c[nH]c2ccccc12)C(=O)NCC(=O)Nc1ccc(NC(=O)CNC(=O)C(N)Cc2c[nH]c3ccccc23)c2c1C(=O)c1ccccc1C2=O (configuration not stated)	–
